Results collected from several papers.
Lines come from different studies, so protocols differ.
Cell line: PC-3
Read-out: cell growth or viability

COc1ccc(C(=O)/C=C/c2cccc(Cl)c2Cl)cc1S(N)(=O)=O
GI50 (SRB; 48 h): 4.5 µM

CSc1cccc(NC(=O)C2CCCN(C(=O)c3cccc(-c4ccco4)c3)C2)c1 (stereo not drawn)
inhibition (WST-1; 100 µM): 0%

COc1cc(-c2ccc(-c3ccc(C(=N)N)nc3)s2)cc(OC)c1OC
GI50: 3.11 µM

CC/C(=C(\c1ccccc1)c1ccc(OCCN(C)C)cc1)c1ccccc1
EC90 (ATP luminescence; 72 h): 31 µM

C=CCOc1cccc(NC(=O)C2CCCN(C(=O)c3cc(C(F)(F)F)cc(C(F)(F)F)c3)C2)c1 (stereo not drawn)
inhibition (WST-1; 100 µM): 0%

COc1ccc(C(=O)/C=C/c2c(F)cccc2Cl)cc1S(N)(=O)=O
GI50 (SRB; 48 h): 4.7 µM

NC1(C(=O)N[C@@H](CCO)c2ccc(Cl)cc2)CCN(c2ncnc3[nH]ccc23)CC1
GI50 (72 h): > 8 µM

COc1ccc(-c2ccc(-c3ccc(C(=N)N)nc3)s2)cc1
GI50: 1.68 µM

CSc1cccc(NC(=O)C2CCCN(C(=O)c3cc(C(F)(F)F)cc(C(F)(F)F)c3)C2)c1 (stereo not drawn)
inhibition (WST-1; 100 µM): 0%

COc1cccc(/C=C2\SC(=S)N(CC(=O)Nc3ccccc3)C2=O)c1
inhibition (MTT; 10 µM): 10.6%

COc1ccccc1/C=C/C(=O)c1ccc(OC)c(S(N)(=O)=O)c1
GI50 (SRB; 48 h): 4.8 µM

O=C(CN1C(=O)/C(=C/c2ccc[nH]2)SC1=S)Nc1ccccc1
inhibition (MTT; 10 µM): 22.7%

CC(C)(C)OC(=O)c1cccc(NC(=O)C2CCCN(C(=O)c3cc(C(F)(F)F)cc(C(F)(F)F)c3)C2)c1 (stereo not drawn)
inhibition (WST-1; 100 µM): 0%

COc1ccc(C(=O)/C=C/c2ccc(Cl)c(Cl)c2)cc1S(N)(=O)=O
GI50 (SRB; 48 h): 1.9 µM

O=C(CN1C(=O)/C(=C/c2cccs2)SC1=S)Nc1ccccc1
inhibition (MTT; 10 µM): 5.3%

COc1ccc(C(=O)/C=C/c2ccccc2Br)cc1S(N)(=O)=O
GI50 (SRB; 48 h): 4.3 µM

O=C(CN1C(=O)/C(=C/c2cccc(Cl)c2)SC1=S)Nc1ccccc1
inhibition (MTT; 10 µM): 21%

O=C(Nc1ccc(Cl)cn1)C1CCCN(C(=O)c2cc(C(F)(F)F)cc(C(F)(F)F)c2)C1 (stereo not drawn)
inhibition (WST-1; 100 µM): 0%

O=C(CN1C(=O)/C(=C/c2ccccn2)SC1=S)Nc1ccccc1
inhibition (MTT; 10 µM): 30.5%

O=C(Nc1cccc(Oc2nccc(C(F)(F)F)c2Cl)c1)C1CCCN(C(=O)c2cc(C(F)(F)F)cc(C(F)(F)F)c2)C1 (stereo not drawn)
inhibition (WST-1; 100 µM): 0%

CC(C)c1ccc(/C=C2\SC(=S)N(CC(=O)Nc3ccccc3)C2=O)cc1
inhibition (MTT; 10 µM): 29%

COc1ccc(C(=O)/C=C/c2ccc3ccccc3c2)cc1S(N)(=O)=O
inhibition (SRB; 10 µM): 112%

O=C(CN1C(=O)/C(=C/c2ccco2)SC1=S)Nc1ccccc1
inhibition (MTT; 10 µM): 23.1%

COc1ccc(C(=O)/C=C/c2cc3c(cc2Br)OCO3)cc1S(N)(=O)=O
GI50 (SRB; 48 h): 6.8 µM
